Experimental data reported in ChEMBL document CHEMBL2169831 (J Med Chem, 2011).
Calls of active or inactive are those of the source. No cut-off for these calls is given here.

Key:
[1] = Drug degradation in 0.1 M phosphate buffer at pH 7.4 assessed as human butyrylcholinestase-mediated compound hydrolysis rate at 50 uM during first 1 min by spectrophotometric analysis; conditions: pH 7.4, 1 min
[2] = Binding affinity to Xenopus laevis oocyte CNGA1/CNGB1 assessed as inhibition of 2 mM cGMP-induced currents at +50 mV potential at 5 uM by patch-clamp method; conditions: read-out: Kd(app)
Outline: (§1)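 Rod CNGA1 plus CNGB1 cRNA (2:1; 33 ng plus 67 ng) co-injected into stage IV–V Xenopus oocytes, held at 16–18 °C. Inside-out excised patches recorded 3–7 days after injection. Channels were maximally activated with 2 mM cGMP, and compound was added. Steps ran from 0 to −50 and +50 mV. Currents with no cGMP were subtracted, and KD was fitted to a single-site block equation (mean ± SD).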

[3] = Binding affinity to Xenopus laevis oocyte CNGA1/CNGB1 assessed as inhibition of 2 mM cGMP-induced currents at -50 mV potential at 5 uM by patch-clamp method; conditions: read-out: Kd(app)
Outline: as §1

[4] = organism: Xenopus laevis; test: Inhibition of Xenopus laevis oocyte CNGA1/CNGB1 assessed as inhibition of cGMP-induced currents at +50 mV potential at 1 uM by patch-clamp method in presence of 100 uM cGMP
Outline: (§2)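 Heteromeric rod CNG channels from oocytes co-injected with CNGA1 and CNGB1 cRNA (33 ng:67 ng, 2:1), held at 16–18 °C and recorded 3–7 days later. Excised inside-out patches were stepped from 0 to −50 to +50 mV with sub-saturating cGMP (50 or 100 µM), with or without blocker. Currents without cGMP were subtracted and filtered at 300 Hz. Block was read at +50 mV.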

[5] = organism: Xenopus laevis; test: Inhibition of Xenopus laevis oocyte CNGA1/CNGB1 assessed as inhibition of currents at +50 mV potential at 2 uM by patch-clamp method in presence of 100 uM cGMP
Outline: as §2

[6] = organism: Xenopus laevis; test: Inhibition of Xenopus laevis oocyte CNGA1/CNGB1 assessed as inhibition of cGMP-induced currents at +50 mV potential at 1 uM by patch-clamp method in presence of 50 uM cGMP
Outline: as §2

[7] = organism: Xenopus laevis; test: Inhibition of Xenopus laevis oocyte CNGA1/CNGB1 assessed as inhibition of currents at +50 mV potential at 2 uM by patch-clamp method in presence of 50 uM cGMP
Outline: as §2

Compound: CCCCCCCCNc1ccc(C(=O)NCCN(C)C)cc1
- Drug degradation [1]: 1.2 nmol/min/mg

Compound: CCCCCCCCNc1ccc(C(=S)NCCN(C)C)cc1
- Kd [2]: 700 nM
- Kd [3]: 1800 nM

Compound: CCCCCCCCNc1ccc(C(=O)OCCN(C)C)cc1
- inhibition [4]: Active
- inhibition [5]: Active
- inhibition [6]: Active
- inhibition [7]: Active
- Kd [2]: 1000 nM
- Kd [3]: 2400 nM
- Drug degradation [1]: 213 nmol/min/mg

Compound: CCCCNc1ccc(C(=O)NCCN(C)C)cc1
- Kd [2]: 4400 nM
- Kd [3]: 28600 nM
- Drug degradation [1]: 8.4 nmol/min/mg

Compound: CCCCNc1ccc(C(=O)OCCN(C)C)cc1 [TETRACAINE]
- inhibition [4]: Active
- inhibition [5]: Active
- inhibition [6]: Active
- inhibition [7]: Active
- Drug degradation [1]: 132 nmol/min/mg

Compound: CCCCNc1ccc(C(=S)NCCN(C)C)cc1
- Kd [2]: 600 nM
- Kd [3]: 3900 nM
